# PAFAH1B3 inh: blocks human PAF acetylhydrolase 1B catalytic subunit 3; Q15102; recombinant PAFAH1B3, FP-rhodamine probe, fluorescence polarization; inhibition, % at 3.39 µM; 340,000 tested, 0.28% active; AID 492972;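 active = inhibition above the screen-wide average of all tested compounds plus 3 SD, cut at about 25% in these data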
# PAFAH2 inh: inhibitors of human PAFAH2 | 340,000 tested, 0.99% active | inhibition, % at 3.39 µM | AID 492956 | recombinant PAFAH2, FP-rhodamine activity probe, fluorescence polarization | Q99487;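 active = inhibition above the mean over all tested compounds plus 3 SD, cut at about 30% in these data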;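 also: inhibitors block probe labeling of enzyme so polarization drops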
# Apaf1 inhib: blocks human Apaf-1 apoptosome activity. reconstituted apoptosome caspase-3 activity, DEVD-Rh110 fluorescence. inhibition, % at 20 µM. 330,000 tested, 0.71% active. AID 489030; active = inhibition of at least 40% at 20 µM
# Target sequence (O14727 whole entry, looked up): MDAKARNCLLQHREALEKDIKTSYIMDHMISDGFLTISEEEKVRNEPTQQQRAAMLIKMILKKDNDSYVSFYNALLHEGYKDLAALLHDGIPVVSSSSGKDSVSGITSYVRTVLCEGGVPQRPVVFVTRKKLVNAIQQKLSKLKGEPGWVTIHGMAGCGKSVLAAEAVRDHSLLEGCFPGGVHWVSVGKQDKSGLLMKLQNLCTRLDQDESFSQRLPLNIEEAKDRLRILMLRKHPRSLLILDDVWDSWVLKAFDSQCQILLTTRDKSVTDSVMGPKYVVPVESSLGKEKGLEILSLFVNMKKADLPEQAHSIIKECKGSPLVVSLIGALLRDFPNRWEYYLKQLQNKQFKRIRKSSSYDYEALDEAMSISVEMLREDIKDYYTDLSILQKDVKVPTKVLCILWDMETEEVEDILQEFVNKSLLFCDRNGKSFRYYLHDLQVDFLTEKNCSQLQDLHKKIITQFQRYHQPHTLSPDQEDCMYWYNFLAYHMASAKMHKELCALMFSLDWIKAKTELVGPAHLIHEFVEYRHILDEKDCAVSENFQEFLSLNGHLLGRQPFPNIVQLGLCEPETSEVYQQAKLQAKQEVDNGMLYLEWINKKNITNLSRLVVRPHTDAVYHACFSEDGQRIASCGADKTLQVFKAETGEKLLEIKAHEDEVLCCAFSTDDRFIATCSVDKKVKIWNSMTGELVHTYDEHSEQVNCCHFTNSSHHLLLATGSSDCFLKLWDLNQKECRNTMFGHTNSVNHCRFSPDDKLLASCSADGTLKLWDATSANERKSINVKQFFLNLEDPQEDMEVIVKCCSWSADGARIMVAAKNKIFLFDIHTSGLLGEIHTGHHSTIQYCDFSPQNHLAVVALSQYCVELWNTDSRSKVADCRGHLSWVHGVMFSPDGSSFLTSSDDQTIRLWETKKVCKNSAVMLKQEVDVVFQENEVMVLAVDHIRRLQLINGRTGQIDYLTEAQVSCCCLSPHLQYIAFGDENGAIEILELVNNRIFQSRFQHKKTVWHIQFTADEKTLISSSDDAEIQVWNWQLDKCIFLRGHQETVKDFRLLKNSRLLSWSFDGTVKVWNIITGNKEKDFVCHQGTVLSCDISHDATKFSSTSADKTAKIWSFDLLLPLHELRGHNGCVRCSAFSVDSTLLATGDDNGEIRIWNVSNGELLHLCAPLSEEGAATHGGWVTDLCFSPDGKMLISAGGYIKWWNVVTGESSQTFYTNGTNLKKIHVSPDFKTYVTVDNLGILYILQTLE
#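 Medium: Hepes buffer, pH 7.5 / System: biochemical Apaf-1 apoptosome reconstitution / Measured by: Rh110 fluorescence, excitation 480 nm, emission 540 nm / Times: compound with Apaf-1, dATP, procaspase-3 30 min, then 50 min reaction, room temperature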
# PAFAH1B2 inh: inhibitors of human PAFAH1B2. P68402. 340,000 tested, 1.2% active. inhibition, % at 3.39 µM. AID 492953. recombinant PAFAH1B2, FP-rhodamine activity probe, fluorescence polarization;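 active = inhibition above the mean of all tested compounds plus 3 SD, cut at about 24% in these data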
# TDP2 absorb: TDP2 (human) inhibition, absorbance primary screen; inhibition, % at 12.8 µM; 370,000 tested, 0.34% active; recombinant TDP2, T5PNP hydrolysis, p-nitrophenol absorbance 415 nm;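 active = inhibition above the mean of all tested compounds plus 3 SD, set per campaign, cut at about 25% in these data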
#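 Assay system: Recombinant human TDP2 | Quantity: 120 nM TDP2 per well | Incubation: 2 h at 37 °C | Signal: Epi absorbance | Evaluation: Percent inhibition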
# Apaf-1 inh conf2: confirmation of Apaf-1 inhibitors; shares compounds with Apaf1 inhib; reconstituted apoptosome, caspase-3 DEVD-Rh110 fluorescence; inhibition, % at 20 µM; 1,800 tested, 25% active; AID 504614;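 active = mean inhibition of at least 40% at 20 µM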
# Rh110 interf inh: Rh110 signal interference in Apaf-1 inhibitor counter-screen; activation (fluorescence interference), % at 20 µM; Rh110 fluorescence interference, quenched caspase reaction; AID 504615; shares compounds with Apaf1 inhib; 1,800 tested, under 10 active;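 active = signal rise of 40% or more at 20 µM, treated as a fluorescence artifact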
# Fluor interf inh: shows fluorescence interference in the Apaf-1 inhibitor assay format. shares compounds with Apaf1 inhib. fluorescence interference counterscreen, Apaf-1 assay format. IC50, µM. 460 tested, under 10 active. AID 588538; call rule not given here
# Numbers stand for hits; 0 = inactive; - = not tested or not shown. Rows were chosen to be rich in hits. Some 2.3% of all compounds tested hit in one or more screens of this group.
SMILES,PAFAH1B3 inh,PAFAH2 inh,Apaf1 inhib,PAFAH1B2 inh,TDP2 absorb,Apaf-1 inh conf2,Rh110 interf inh,others
COc1cc(OC)c2c(-c3ccccc3)cc(=O)oc2c1C(CCN1CCCCC1)c1ccc(N(C)C)cc1 (stereo not drawn),0,0,54,0,-,0,0,
CCC(=O)NC1=C(Cl)C(=O)C(NC(=O)CC)=C(Cl)C1=O,0,0,71,0,0,0,0,
N#CC1=C2SCN(Cc3ccccc3)CN2C(=O)CC1c1cccs1 (stereo not drawn),0,0,78,0,0,0,0,
COc1ccc(NC(=O)NNc2cc(N3CCOCC3)nc(N3CCOCC3)n2)cc1,0,0,52,0,0,0,0,
C#CCOCCOCCOCCNc1nc(N2CCN(C(=O)CCCCCCCCCCNC(=O)Cn3cc(CCCCCN)nn3)CC2)nc(N2CCN(C(=O)CCCCCCCCCCNC(=O)[C@H]([C@@H](C)CC)n3cc(CCCCCN)nn3)CC2)n1,0,0,74,0,-,58,0,Fluor interf inh=0
COc1ccc2nc3cccc(OC)c3nc2c1,0,0,96.6,0,0,0,0,
O=C(NC1CCCCN(Cc2ccc(Cl)cc2)C1=O)C1C2CC3CC(C2)CC1C3 (stereo not drawn),-,-,-,-,0,-,-,
Cc1cccnc1NC(=O)c1ccc(OCC2CCCO2)cc1 (stereo not drawn),0,0,54,0,0,0,0,
CN(C(=O)COC(=O)C1=COCCO1)C1(C#N)CCCCC1,0,0,0,0,0,-,-,
CC(C)(C)c1cc(C(=O)N/N=C/c2ccc(-c3ccccc3[N+](=O)[O-])o2)n[nH]1,0,0,42,0,0,0,0,
CCCCCc1cc(=O)oc2c(C(CCN3CCCC(C)C3)c3cc(OC)c(OC)c(OC)c3)c(OC)cc(OC)c12 (stereo not drawn),0,0,60,0,-,0,0,
Cc1c(/C=N/Nc2nc3ccccc3[nH]2)c2ccccc2n1C,0,0,43.4,0,0,0,0,
O=C1CN(C(=O)COC(=O)C2=COCCO2)c2ccccc2N1,0,0,0,0,0,-,-,
COCc1[nH]nc2c1C(c1ccccc1)NC2=O (stereo not drawn),-,-,-,-,0,-,-,
Cc1ccc(S(=O)(=O)N2CCCC2C(=O)N2CCN(c3ccccc3)CC2)cc1C (stereo not drawn),-,-,-,-,0,-,-,
COc1cccc(CNC(=O)COC(=O)C2CC3CCCC(C2)C3=O)c1 (stereo not drawn),0,0,0,0,0,-,-,
CCN(CC)CCN(C(=O)c1ccc2c(c1)CCCC2)c1nc2ccc(F)cc2s1,0,0,0,0,0,-,-,
O=C(COC(=O)c1ccc(O)cc1O)Nc1ccc(Cl)cn1,0,0,0,0,0,-,-,
CCC(=O)Nc1ccc(Cl)cc1C(=O)c1ccc[nH]1,-,-,-,-,0,-,-,
CC(/C=C1\SC(=S)N(NC(=O)c2ccccc2C)C1=O)=C\c1ccccc1,0,0,0,0,0,-,-,
CC(=O)Nc1c(S(=O)(=O)c2ccccc2)c2nc3ccccc3nc2n1Cc1ccccc1,0,0,60,0,0,0,0,
O=C(COc1ccccc1)N1CCN=C1SCc1ccc(F)cc1,0,0,56,0,0,0,0,
COc1ccc(C(CCN2CCCCC2)c2c(OC)cc(OC)c3c(-c4ccccc4)cc(=O)oc23)cc1 (stereo not drawn),0,0,55,0,0,0,0,
CC(C)(C)c1ccc(S(=O)(=O)N2CCCC(C(=O)N3CCN(Cc4ccccc4)CC3)C2)cc1 (stereo not drawn),-,-,-,-,0,-,-,
O=C(NNc1cc(N2CCCC2)nc(N2CCCC2)n1)c1ccc([N+](=O)[O-])cc1,0,0,98,0,0,76,0,Fluor interf inh=0
SMILES,PAFAH1B3 inh,PAFAH2 inh,Apaf1 inhib,PAFAH1B2 inh,TDP2 absorb,Apaf-1 inh conf2,Rh110 interf inh,others
COC(=O)[C@]12C[C@H](CC(=O)NCc3cccc(C(F)(F)F)c3)C(=O)N(Cc3ccc4c(c3)OCO4)C1=C[C@H](C(C)C)O[C@@H]2C1CC1,-,-,-,-,0,-,-,
COC(=O)[C@]12C[C@H](CC(=O)NCCCN3CCCC3=O)C(=O)N(Cc3ccc(Cl)cc3Cl)C1=C[C@H](C(C)C)O[C@@H]2C1CC1,-,-,-,-,0,-,-,
O=C(CCc1ccccc1)N[C@H]1[C@H](OC(=O)c2ccco2)CCC[C@]12C(=O)N(Cc1ccccc1)c1ccccc12,-,-,-,-,0,-,-,
Cc1ccsc1S(=O)(=O)n1c(CN2CCOCC2)nc2ccccc21,-,-,-,-,0,-,-,
Cc1ccc(-c2nn3c(C)nnc3c3ccccc23)cc1S(=O)(=O)NCc1ccccc1,0,0,48,0,0,72,0,Fluor interf inh=0
Cc1coc2c1C(=O)C(=O)c1c-2ccc2c1CCCC2(C)C,0,76,77,27,0,59,0,Fluor interf inh=0
O=C(NNc1cc(N2CCOCC2)nc(N2CCOCC2)n1)c1ccc(Cl)cc1Cl,0,0,47,0,0,0,0,
Cc1nc(NC(=O)COC(=O)CCC(=O)c2cccs2)c(Cl)cc1Cl,0,0,0,0,0,-,-,
Cn1cc(CCOCc2ccccn2)c2ccccc21,-,-,-,-,0,-,-,
FC(F)(F)c1cc(CCN2CCNC[C@@H]2Cc2ccccc2)cc(C(F)(F)F)c1,0,0,57,0,0,0,0,
CCN(C(=S)NC(=O)c1ccco1)c1cccc2ccccc12,0,0,82,0,0,0,0,
CCC1CCC2(CC1)SCC(=O)N2c1ccccc1 (stereo not drawn),-,-,0,-,0,-,-,
Nc1cccc2cnccc12,0,0,67,0,0,0,0,
COc1ccc(NS(=O)(=O)c2ccc(C)c(NC(=O)CN3C(=O)NC4(CCCC4)C3=O)c2)cc1,0,0,82,0,0,58,0,Fluor interf inh=0
CC(=O)Nc1sc2c(c1C#N)CCC2,0,0,0,0,0,-,-,
O=C(/C=C/c1ccco1)c1ccc(NC(=O)C23CC4CC(CC(C4)C2)C3)cc1,0,0,45,0,0,0,0,
COC(=O)c1ccc(CO/N=C/c2ccccc2OC)cc1,0,0,0,0,0,-,-,
O=c1cccccc1NCc1ccccc1,0,0,44.5,0,0,0,0,
COC(=O)C1=C(C)N(Cc2cccc(C(F)(F)F)c2)C(=NCc2ccc(OC)cc2)NC1c1cccc(F)c1 (stereo not drawn),-,-,-,-,0,-,-,
COC(=O)c1nn(-c2ccc(OC)cc2)c(=O)cc1Sc1ccc(C)cc1,-,-,0,-,0,-,-,
CCN1C(=NCCc2ccc(Br)cc2)N[C@@H](c2ccccc2)[C@H](C(=O)OC)[C@H]1C,0,0,45,0,0,0,0,
CCN(c1ccccc1)S(=O)(=O)c1ccc(Cl)c(NC(=O)Nc2ccc(Cl)cc2C#N)c1,0,0,40,0,0,44,0,Fluor interf inh=0

# Compound activity from PubChem BioAssay.
